In ChEMBL document CHEMBL1135327, “Comparison of the prevention of aflatoxin b(1)-induced genotoxicity by quercetin and quercetin pentaacetate” (2002) one finds inhibition, Activation and Activity data, which are given here for four compounds.

The structures appear in SMILES notation.

The nature of assay [1]: The compound was evaluated for in Vitro binding of AFB1 to DNA in rat liver microsomes; Pre-incubation time being 20 mins. The conditions noted are these: Microsome.
The species entered for assay [2] is Rattus norvegicus. The assay can be described thus: Influence (2 uM) on transacetylase catalyzed time dependent activation of NADPH cytochrome C reductase at pre-incubation time being 10 mins. The class given is functional. The procedure, abridged:
(§1)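 Rat liver microsomes were preincubated at 37 °C with test compound (in DMSO) in 0.05 M phosphate buffer, pH 7.7. Aliquots were taken at 5, 10, 20 and 30 min into a cuvette with EDTA, cytochrome C and NADPH. NADPH–cytochrome C reductase activity was followed at 550 nm. Values are means of four observations.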

Assay [3] can be described thus: The compound was evaluated for in Vitro binding of AFB1 to DNA in rat liver microsomes; Pre-incubation time being 10 mins. The note with it: Microsome. (Liver microsomes are vesicles of endoplasmic reticulum, rich in cytochrome P450 enzymes.)
Assay [4] in a line: The compound was evaluated for in Vitro binding of AFB1 to DNA in rat liver microsomes; Pre-incubation time being 30 mins. The note with it: Microsome.
The species entered for assay [5] is Rattus norvegicus. The assay can be described thus: Influence (2 uM) on transacetylase catalyzed time dependent activation of NADPH cytochrome C reductase at pre-incubation time being 20 mins. It is filed as functional. An outline of the steps:
as §1

The species named for assay [6] is Rattus norvegicus. Description: Influence (2 uM) on transacetylase catalyzed time dependent activation of NADPH cytochrome C reductase at pre-incubation time being 5 mins. It is filed as functional. An outline of the steps: as §1
Assay [7] is filed under the species Rattus norvegicus. The assay can be described thus: Influence (2 uM) on transacetylase catalyzed time dependent activation of NADPH cytochrome C reductase at pre-incubation time being 30 mins. The class given is functional. The procedure, abridged:
as §1

The species named for assay [8] is Rattus norvegicus. Description: Effect of compound on AFB1-induced micronuclei formation in rat bone marrow cells (Activity: Micronucleated cells/1000 cells). The class given is functional.
The species entered for assay [9] is Rattus norvegicus. Description: Effect of compound on AFB1-induced micronuclei formation in rat bone marrow cells in the presence of AFB1 (Activity: Micronucleated cells/1000 cells). It is filed as functional.
Assay [10] is filed under the species Rattus norvegicus. Description: Influence (5 uM) on transacetylase catalyzed time dependent activation of NADPH cytochrome C reductase at pre-incubation time being 20 mins. The class given is functional. The procedure, abridged: as §1
The species entered for assay [11] is Rattus norvegicus. The assay can be described thus: Influence (5 uM) on transacetylase catalyzed time dependent activation of NADPH cytochrome C reductase at pre-incubation time being 5 mins. It is filed as functional. The procedure, abridged: as §1
The species entered for assay [12] is Rattus norvegicus. Description: Influence (5 uM) on transacetylase catalyzed time dependent activation of NADPH cytochrome C reductase at pre-incubation time being 30 mins. The class given is functional. The procedure, abridged:
as §1

For assay [13], the species on record is Rattus norvegicus. Description: Influence (5 uM) on transacetylase catalyzed time dependent activation of NADPH cytochrome C reductase at pre-incubation time being 10 mins. It is filed as functional. The procedure, abridged:
as §1

For the compound `CC(=O)Oc1ccc2c(C)cc(=O)oc2c1OC(C)=O`, the inhibition in [1] was found to be 37.5%; in [3], 19%; in [4], 56.8%. The Activation in assay [2] is recorded as 18.9%; in assay [5], 39.9%; in assay [6], 10.2%; in [7], 57.6%. Further, the Activity in [8] is on record as 2.25; in assay [9], 3.75.
On to `O=c1c(O)c(-c2ccc(O)c(O)c2)oc2cc(O)cc(O)c12` [QUERCETIN], for which the Activation in [10] is reported as 5.4%; in [11], 3.7%; in assay [12], 5.7%; in assay [13], 3.3%. For the same compound, the inhibition in assay [1] was determined as 5.2%; in [3], 5.7%; in assay [4] it was 6.2%. For the same compound, the Activity worked out at 2 in assay [8] and 6 in [9].
As for `CC(=O)Oc1cc(OC(C)=O)c2c(=O)c(OC(C)=O)c(-c3ccc(OC(C)=O)c(OC(C)=O)c3)oc2c1`, the Activation in assay [10] is given as 25%; in assay [11], 7.1%; in assay [12] it was 37%; in assay [13] it was 13.3%. Moreover, the inhibition came out at 12.8% in [1], 6.7% in assay [3] and 18% in assay [4]. Further, the Activity in [8] was found to be 2.25; in [9], 4.75.
`Cc1cc(=O)oc2c(O)c(O)ccc12` [4-METHYLDAPHNETIN]: the Activation is given as 3.1% in [10], 2.8% in assay [11], 3.5% in assay [12] and 2.5% in assay [13]. In addition, the inhibition is 8.2% in assay [1], 8.5% in assay [3] and 8.9% in assay [4].

As usually defined, the inhibition is the share of the control response that was lost under treatment.
